Data reported in article PMC4086711 (European journal of pain (London, England), 2011).
Counter-ions that a name gives are not always drawn.

Key:
KOR = assay: Ca2+ mobilization; type: cell-based; settings: agonist; HEK-293 with chimeric G-protein delta6-Gqi4-myr
How it was run: (§1)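 HEK-293 cells stably expressing the receptor, grown in DMEM with 10% FCS at 37 °C in 7% CO2, were transiently transfected with Δ6-Gqi4-myr (100 ng per 60,000 cells). After one day, cells were loaded with Ca2+ dye for 60 min and stimulated with increasing ligand concentrations to give dose–response curves and EC50. Each experiment was run at least three times in triplicate; values are means ± SEM.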

MOR = assay: Ca2+ mobilization; type: cell-based; settings: agonist; HEK-293 with chimeric G-protein delta6-Gqi4-myr
How it was run: as §1

COC(=O)N1CCN(C(=O)Cc2ccc(Cl)c(Cl)c2)C(CN2CCCC2)C1 (centres unmarked) [GR89, 696, 4-[(3,4-Dichlorophenyl)acetyl]-3-(1-pyrrolidinylmethyl)-1-piperazine-carboxylic acid methyl ester fumarate]
pEC50 (M) / KOR (KOR): 10.1 ± 0.2 pEC50 (M)
pEC50 (M) / MOR (MOR): 7.2 ± 0.2 pEC50 (M)
